Assay results from the M2OR odorant receptor database.

Assays:
Conditions in all cases: stereoisomer not certain
UniProt Q8VF52 = target: T1, UniProt Q8VF52
T1 sequence (whole entry): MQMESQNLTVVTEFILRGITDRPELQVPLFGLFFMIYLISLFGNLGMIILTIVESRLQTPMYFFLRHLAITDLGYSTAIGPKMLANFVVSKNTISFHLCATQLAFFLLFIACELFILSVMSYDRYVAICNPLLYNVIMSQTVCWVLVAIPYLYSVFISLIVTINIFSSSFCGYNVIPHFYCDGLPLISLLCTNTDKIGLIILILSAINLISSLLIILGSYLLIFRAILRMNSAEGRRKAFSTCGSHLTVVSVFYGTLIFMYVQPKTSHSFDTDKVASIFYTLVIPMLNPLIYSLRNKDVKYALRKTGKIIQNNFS
Procedure, shortened: (§1)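 Assay methods differ from source to source, frequently being transient luciferase assays in mammalian cell lines. For each receptor–molecule pair, the label responsive (active) applies when the original authors judged the measured signal statistically different from baseline, and non-responsive (inactive) applies otherwise.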

UniProt Q8VFG6 = target: T2, UniProt Q8VFG6
T2 sequence (whole entry): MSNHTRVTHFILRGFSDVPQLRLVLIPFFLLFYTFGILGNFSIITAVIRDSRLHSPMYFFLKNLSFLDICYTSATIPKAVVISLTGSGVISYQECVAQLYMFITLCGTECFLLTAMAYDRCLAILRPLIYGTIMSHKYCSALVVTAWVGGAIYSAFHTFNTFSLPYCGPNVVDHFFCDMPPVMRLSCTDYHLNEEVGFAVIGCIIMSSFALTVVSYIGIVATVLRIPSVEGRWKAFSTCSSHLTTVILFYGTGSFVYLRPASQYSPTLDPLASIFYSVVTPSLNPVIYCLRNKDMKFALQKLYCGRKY
Procedure, shortened: as §1

UniProt Q8VFM8 = target: T3, UniProt Q8VFM8
T3 sequence (whole entry): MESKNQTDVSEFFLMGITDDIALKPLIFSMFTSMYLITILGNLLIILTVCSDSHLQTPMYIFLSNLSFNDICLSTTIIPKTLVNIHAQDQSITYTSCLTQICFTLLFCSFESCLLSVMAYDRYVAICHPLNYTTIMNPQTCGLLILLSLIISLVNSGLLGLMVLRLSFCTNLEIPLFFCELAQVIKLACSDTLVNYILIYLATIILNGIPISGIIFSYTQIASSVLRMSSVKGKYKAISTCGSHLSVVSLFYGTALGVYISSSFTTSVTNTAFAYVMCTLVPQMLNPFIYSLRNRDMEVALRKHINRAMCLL
Procedure, shortened: as §1

UniProt Q8VFP5 = target: T4, UniProt Q8VFP5
T4 sequence (whole entry): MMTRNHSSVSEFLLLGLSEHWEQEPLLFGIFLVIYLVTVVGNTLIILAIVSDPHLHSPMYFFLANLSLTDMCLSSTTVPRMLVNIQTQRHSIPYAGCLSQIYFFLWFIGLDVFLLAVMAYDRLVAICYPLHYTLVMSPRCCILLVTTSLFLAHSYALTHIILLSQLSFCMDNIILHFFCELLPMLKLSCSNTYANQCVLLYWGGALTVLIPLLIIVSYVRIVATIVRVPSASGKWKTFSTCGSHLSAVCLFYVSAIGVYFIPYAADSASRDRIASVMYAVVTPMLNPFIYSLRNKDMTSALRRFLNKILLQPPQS
Procedure, shortened: as §1

UniProt Q8VFZ6 = target: T5, UniProt Q8VFZ6
T5 sequence (whole entry): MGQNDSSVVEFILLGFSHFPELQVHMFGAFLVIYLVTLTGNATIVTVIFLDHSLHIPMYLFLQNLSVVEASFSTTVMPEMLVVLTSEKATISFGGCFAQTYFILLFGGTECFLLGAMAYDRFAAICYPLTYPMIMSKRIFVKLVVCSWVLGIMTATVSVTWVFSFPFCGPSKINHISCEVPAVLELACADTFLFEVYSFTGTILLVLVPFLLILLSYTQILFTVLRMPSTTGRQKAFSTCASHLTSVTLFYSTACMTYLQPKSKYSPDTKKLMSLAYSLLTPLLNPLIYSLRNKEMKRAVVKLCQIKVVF
Procedure, shortened: as §1

UniProt Q8VG01 = target: T6, UniProt Q8VG01
T6 sequence (whole entry): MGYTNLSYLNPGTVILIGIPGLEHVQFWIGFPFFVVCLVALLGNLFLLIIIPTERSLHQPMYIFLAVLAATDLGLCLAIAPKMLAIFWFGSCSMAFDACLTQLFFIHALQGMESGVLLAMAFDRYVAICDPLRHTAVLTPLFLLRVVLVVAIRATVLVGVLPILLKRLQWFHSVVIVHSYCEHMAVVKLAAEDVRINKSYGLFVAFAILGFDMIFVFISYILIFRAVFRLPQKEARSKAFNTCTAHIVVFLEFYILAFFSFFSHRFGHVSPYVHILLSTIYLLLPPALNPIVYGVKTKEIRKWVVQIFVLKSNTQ
Procedure, shortened: as §1

UniProt Q8VG22 = target: T7, UniProt Q8VG22
T7 sequence (whole entry): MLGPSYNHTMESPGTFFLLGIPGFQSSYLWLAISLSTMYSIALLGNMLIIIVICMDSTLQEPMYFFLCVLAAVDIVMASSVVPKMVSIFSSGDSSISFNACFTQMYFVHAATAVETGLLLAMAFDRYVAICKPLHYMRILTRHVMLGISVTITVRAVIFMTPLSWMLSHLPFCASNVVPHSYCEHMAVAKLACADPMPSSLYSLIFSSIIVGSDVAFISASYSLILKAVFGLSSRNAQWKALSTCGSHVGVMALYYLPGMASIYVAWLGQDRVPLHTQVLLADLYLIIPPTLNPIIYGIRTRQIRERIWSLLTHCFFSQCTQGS
Procedure, shortened: as §1

UniProt Q8VG27 = target: T8, UniProt Q8VG27
T8 sequence (whole entry): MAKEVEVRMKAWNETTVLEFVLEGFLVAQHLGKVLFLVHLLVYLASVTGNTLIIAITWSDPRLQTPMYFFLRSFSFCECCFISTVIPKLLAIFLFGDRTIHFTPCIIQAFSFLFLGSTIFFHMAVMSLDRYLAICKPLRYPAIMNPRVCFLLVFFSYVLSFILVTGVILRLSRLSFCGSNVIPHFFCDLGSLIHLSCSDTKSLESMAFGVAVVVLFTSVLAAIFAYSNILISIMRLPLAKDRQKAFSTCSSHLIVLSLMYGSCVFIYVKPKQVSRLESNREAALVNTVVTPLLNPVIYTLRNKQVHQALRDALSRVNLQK
Procedure, shortened: as §1

UniProt Q8VG49 = target: T9, UniProt Q8VG49
T9 sequence (whole entry): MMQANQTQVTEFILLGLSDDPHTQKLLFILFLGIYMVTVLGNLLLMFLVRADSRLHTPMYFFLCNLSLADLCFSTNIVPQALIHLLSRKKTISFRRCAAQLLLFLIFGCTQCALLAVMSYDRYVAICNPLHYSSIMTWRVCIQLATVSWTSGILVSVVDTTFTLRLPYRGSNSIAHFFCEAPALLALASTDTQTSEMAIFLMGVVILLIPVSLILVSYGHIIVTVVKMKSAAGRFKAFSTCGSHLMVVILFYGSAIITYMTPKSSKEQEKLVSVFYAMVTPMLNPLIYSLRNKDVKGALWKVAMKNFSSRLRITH
Procedure, shortened: as §1

UniProt Q8VG53 = target: T10, UniProt Q8VG53
T10 sequence (whole entry): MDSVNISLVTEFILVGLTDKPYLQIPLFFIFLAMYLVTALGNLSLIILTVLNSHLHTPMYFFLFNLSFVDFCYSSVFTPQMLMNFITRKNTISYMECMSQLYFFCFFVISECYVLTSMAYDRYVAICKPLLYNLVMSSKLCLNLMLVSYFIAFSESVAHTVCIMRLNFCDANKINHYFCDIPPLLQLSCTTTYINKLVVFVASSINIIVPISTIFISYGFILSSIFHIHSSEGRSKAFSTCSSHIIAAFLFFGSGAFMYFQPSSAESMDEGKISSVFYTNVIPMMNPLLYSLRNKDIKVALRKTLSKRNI
Procedure, shortened: as §1

UniProt Q8VG64 = target: T11, UniProt Q8VG64
T11 sequence (whole entry): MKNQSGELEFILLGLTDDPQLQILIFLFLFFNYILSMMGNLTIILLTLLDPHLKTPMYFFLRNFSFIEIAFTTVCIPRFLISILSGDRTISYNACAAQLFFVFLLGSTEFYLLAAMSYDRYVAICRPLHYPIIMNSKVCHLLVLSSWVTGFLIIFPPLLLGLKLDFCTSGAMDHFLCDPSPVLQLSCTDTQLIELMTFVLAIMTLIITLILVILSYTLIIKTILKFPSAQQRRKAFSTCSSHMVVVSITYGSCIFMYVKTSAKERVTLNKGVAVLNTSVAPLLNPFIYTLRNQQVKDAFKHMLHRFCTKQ
Procedure, shortened: as §1

UniProt Q8VG77 = target: T12, UniProt Q8VG77
T12 sequence (whole entry): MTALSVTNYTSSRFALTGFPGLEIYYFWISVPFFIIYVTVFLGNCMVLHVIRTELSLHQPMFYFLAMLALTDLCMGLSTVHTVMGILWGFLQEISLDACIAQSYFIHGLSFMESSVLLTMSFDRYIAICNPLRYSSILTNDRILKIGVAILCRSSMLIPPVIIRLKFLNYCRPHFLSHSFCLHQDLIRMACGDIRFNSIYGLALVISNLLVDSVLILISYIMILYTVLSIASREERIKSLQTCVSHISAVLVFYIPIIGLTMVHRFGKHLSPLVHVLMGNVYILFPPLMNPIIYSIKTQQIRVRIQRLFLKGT
Procedure, shortened: as §1

UniProt Q8VG96 = target: T13, UniProt Q8VG96
T13 sequence (whole entry): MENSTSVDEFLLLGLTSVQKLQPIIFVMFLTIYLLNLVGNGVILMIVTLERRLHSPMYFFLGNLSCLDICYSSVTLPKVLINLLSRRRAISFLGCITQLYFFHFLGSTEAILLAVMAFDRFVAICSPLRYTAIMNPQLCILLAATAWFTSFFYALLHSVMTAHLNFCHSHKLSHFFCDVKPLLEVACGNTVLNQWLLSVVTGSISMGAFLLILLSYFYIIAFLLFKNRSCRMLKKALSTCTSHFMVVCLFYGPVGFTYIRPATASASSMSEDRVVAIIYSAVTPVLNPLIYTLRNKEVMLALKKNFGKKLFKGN
Procedure, shortened: as §1

UniProt Q8VGB9 = target: T14, UniProt Q8VGB9
T14 sequence (whole entry): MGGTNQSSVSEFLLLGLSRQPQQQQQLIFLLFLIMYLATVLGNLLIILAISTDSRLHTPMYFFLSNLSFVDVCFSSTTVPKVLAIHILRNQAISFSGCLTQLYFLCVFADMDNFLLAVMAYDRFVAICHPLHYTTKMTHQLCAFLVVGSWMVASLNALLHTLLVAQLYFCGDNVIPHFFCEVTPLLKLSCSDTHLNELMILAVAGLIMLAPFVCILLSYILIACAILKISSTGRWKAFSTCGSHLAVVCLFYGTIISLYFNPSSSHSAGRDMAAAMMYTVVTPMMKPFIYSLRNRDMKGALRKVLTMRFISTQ
Procedure, shortened: as §1

UniProt Q8VGC6 = target: T15, UniProt Q8VGC6
T15 sequence (whole entry): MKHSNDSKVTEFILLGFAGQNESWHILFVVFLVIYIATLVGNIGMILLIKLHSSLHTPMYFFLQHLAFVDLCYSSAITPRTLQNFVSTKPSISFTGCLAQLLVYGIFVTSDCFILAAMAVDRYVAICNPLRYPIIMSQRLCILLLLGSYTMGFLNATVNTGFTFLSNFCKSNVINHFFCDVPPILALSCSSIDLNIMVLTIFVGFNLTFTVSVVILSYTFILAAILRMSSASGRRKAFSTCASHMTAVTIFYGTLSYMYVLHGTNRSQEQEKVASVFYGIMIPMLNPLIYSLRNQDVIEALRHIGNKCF
Procedure, shortened: as §1

UniProt Q8VGD7 = target: T16, UniProt Q8VGD7
T16 sequence (whole entry): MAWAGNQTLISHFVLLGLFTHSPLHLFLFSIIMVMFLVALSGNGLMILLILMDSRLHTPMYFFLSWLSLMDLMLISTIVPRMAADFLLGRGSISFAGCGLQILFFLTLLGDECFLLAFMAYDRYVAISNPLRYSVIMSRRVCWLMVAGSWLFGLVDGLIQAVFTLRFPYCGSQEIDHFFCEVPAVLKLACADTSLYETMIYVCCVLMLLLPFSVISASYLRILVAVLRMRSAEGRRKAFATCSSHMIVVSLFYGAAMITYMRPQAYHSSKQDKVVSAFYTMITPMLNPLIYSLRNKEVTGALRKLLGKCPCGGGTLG
Procedure, shortened: as §1

UniProt Q8VGH1 = target: T17, UniProt Q8VGH1
T17 sequence (whole entry): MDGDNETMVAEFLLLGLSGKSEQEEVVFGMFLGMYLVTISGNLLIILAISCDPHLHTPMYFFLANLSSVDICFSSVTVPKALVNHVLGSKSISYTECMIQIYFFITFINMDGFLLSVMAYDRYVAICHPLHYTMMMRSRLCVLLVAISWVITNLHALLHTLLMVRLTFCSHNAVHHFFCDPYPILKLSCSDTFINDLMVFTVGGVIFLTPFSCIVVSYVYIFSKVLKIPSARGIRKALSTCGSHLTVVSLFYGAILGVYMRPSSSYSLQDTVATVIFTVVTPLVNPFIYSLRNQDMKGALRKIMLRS
Procedure, shortened: as §1

UniProt Q8VGJ1 = target: T18, UniProt Q8VGJ1
T18 sequence (whole entry): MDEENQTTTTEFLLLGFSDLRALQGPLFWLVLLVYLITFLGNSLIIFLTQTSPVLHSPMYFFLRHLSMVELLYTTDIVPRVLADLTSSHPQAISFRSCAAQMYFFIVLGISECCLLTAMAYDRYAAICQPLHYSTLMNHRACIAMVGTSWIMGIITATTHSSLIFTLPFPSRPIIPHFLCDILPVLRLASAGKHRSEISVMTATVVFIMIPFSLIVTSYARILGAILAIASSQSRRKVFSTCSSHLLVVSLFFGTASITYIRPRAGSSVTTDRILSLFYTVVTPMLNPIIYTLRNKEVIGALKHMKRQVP
Procedure, shortened: as §1

UniProt Q8VGJ3 = target: T19, UniProt Q8VGJ3
T19 sequence (whole entry): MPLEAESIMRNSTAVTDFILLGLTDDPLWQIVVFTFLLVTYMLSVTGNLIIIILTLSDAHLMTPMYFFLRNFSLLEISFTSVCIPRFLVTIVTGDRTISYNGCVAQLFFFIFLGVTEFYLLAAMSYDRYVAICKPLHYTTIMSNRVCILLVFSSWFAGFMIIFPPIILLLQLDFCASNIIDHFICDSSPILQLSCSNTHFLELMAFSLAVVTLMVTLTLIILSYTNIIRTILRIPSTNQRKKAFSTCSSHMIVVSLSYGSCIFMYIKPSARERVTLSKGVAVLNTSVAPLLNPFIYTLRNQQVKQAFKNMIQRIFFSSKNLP
Procedure, shortened: as §1

Measured: odorant receptor agonist call

C=CCOC(=O)Cc1ccccc1
active: UniProt Q8VFG6 | UniProt Q8VFZ6 | UniProt Q8VGC6
inactive: all other assays above
